Assay outcomes deposited in PubChem by several laboratories.
MEKK2wt PB1 HTS = raises or lowers MEK5 binding to wildtype human MEKK2 PB1 domain. binding response (% of control), % at 10 µM. 1.1% of 290,000 active. Q9Y2U5. AID 1531. bead flow cytometry, Alexa488-MEK5 binding to MEKK2 WT; actives lie on both sides; in the data active means binding response below about 67% or above about 130%
DNA FID counter = counter-screen for HCV NS3 helicase inhibitors: DNA intercalator displacement. DNA fluorescent intercalator displacement, fluorescence. inhibition, % at 7.9 µM. 0.17% of 290,000 active. AID 1845; in the data active means inhibition above about 37%;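 further: higher means more ethidium bromide displaced from hairpin DNA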
MEKK2 mut-MEK5 = signal of MEK5 binding to mutant human MEKK2 PB1 domain | percent response, % at 10 µM | 0.35% of 290,000 active | bead flow cytometry, Alexa488-MEK5 binding to MEKK2 mutant; in the data active means percent response above about 24%, passing the limit was not always enough
T cruzi repl = blocks replication of Trypanosoma cruzi | AID 1885 | T. cruzi beta-gal in NIH3T3, luminescence, 90 h | 1.4% of 300,000 active | inhibition, % (test concentration not listed);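 active means mean inhibition across valid replicates above about 55%, limit read from the data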;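 further: signal also drops with host cell toxicity which is not excluded here; higher percent means less beta-gal luminescence so fewer parasites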
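Test system: β-gal T. cruzi (Tulahuen C4) inside NIH/3T3 cells / Quantity: 5,000 cells/well / Measured by: luminescence from GalScreen with 0.05% NP40, read after 60 min / Medium: DMEM plus 2% FBS / Measure: parasite load inhibition, % / Reagent: Tulahuen C4 trypomastigotes, 5000/well / Schedule: co-culture of at least 90 h after 3 h attachment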
NS3 helicase inh = HCV NS3 helicase inhibition | 0.56% of 290,000 active | inhibition, % at 10.9 µM | NS3 helicase DNA unwinding, Cy5 molecular beacon fluorescence;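 active means inhibition above the mean of all tested compounds plus 3 SD, set per campaign, cut at about 35% in these data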
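test system = hepatitis C virus NS3 helicase domain fragment enzyme | reagent = annealed dual-labelled DNA beacon duplex, ATP-started | times = 1 h at 25 °C | detection = Cy5 fluorescence, 0 and 60 min reads | read-out basis = percent inhibition from t60/t0 fluorescence ratio | control set = DMSO and thioflavine S | replication = one well per compound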
MEKK3 PB1 HTS = raises or lowers MEK5 binding to the human MEKK3 PB1 domain; Q99759; bead-based flow cytometry, Alexa488-MEK5 binding to MEKK3; actives lie on both sides; 0 = blocked by unlabeled MEK5, 100 = vehicle; binding response (% of control), % at 10 µM; 1.4% of 290,000 active;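 active means binding response more than 3 SD above or below the average of its plate-row segment, actives on both sides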;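 further: Alexa488 bead fluorescence after subtracting the streptavidin-only scavenger bead signal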
Target sequence (Q99759 whole entry, looked up, the tested form may be a part): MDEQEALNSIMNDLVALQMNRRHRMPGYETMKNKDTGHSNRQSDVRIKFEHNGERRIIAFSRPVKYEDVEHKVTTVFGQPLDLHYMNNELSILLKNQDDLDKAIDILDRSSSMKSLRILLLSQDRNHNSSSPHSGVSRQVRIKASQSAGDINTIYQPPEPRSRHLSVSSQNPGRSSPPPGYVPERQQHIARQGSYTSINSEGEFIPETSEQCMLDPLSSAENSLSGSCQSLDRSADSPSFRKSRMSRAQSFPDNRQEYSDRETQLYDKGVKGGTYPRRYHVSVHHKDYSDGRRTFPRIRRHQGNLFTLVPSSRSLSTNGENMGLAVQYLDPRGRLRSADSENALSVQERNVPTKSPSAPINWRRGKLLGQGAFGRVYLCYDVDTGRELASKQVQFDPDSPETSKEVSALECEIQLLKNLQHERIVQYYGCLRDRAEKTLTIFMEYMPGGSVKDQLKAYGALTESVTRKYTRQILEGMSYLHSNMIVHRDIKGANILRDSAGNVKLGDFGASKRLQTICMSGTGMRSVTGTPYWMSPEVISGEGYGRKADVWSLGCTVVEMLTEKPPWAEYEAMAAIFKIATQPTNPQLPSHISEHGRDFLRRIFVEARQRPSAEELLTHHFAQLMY
MEKK2wt confirm = raises or lowers MEK5 binding to wildtype human MEKK2, retest | shares compounds with MEKK3 PB1 HTS | bead flow cytometry, Alexa488-MEK5 binding to MEKK2 WT; actives lie on both sides | binding response (% of control), % at 10 µM | 2.4% of 5,900 active; in the data active means binding response below about 16% or above about 210%; inactive means in between
MEKK2mut-MEK5 = signal of MEK5 binding to mutant human MEKK2, retest | percent response, % at 10 µM | shares compounds with MEKK3 PB1 HTS | 2% of 5,900 active | bead flow cytometry, Alexa488-MEK5 binding to MEKK2 mutant | AID 1893; in the data active means percent response mostly above about 71%, no sharp cut-off; inactive means mostly below about 38%;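 further: higher means compound restores mutant binding toward wildtype level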
MEKK3-MEK5 inh = MEKK3-MEK5 PB1 inhibition, single concentration confirmation; bead flow cytometry, Alexa488-MEK5 binding to MEKK3; hits give low values; 1.8% of 5,900 active; binding response (% of control), % at 10 µM; shares compounds with MEKK3 PB1 HTS; AID 1894;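 active means binding response below 72% of control, or above a set upper limit, though filed actives all read lower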
Each line names hits and unclear results; the compound was inactive in the other large screens (follow-up assays come after a bar, where shown); [ ] = another dose, or the depositor's remark. Hits are enriched below; roughly 4.1% of the tested compounds scored in any of these assays.

O=C(/C=C/c1ccc(F)cc1)NCCCN1CCN(CCCNC(=O)/C=C/c2ccc(F)cc2)CC1	MEKK2wt PB1 HTS 146 | MEKK2wt confirm inactive | MEKK2mut-MEK5 inactive | MEKK3-MEK5 inh inactive
O=C(NCCSc1ccccc1)c1ccccc1Cl	MEKK3 PB1 HTS 156.0 | MEKK2wt confirm inactive | MEKK2mut-MEK5 inactive | MEKK3-MEK5 inh inactive
O=C(CSc1nc2ccccc2n1Cc1ccc(Cl)cc1)N/N=C/c1ccccc1C(=O)O	none
CCOc1ccc(CCNC(=O)c2cn(C)c3ccc(S(=O)(=O)N4CCOCC4)cc3c2=O)cc1OCC	none
CC(C)CNC(=O)CSc1nnc2ccccn12	MEKK3 PB1 HTS 53.0[inhibitor] | MEKK2wt confirm inactive | MEKK2mut-MEK5 inactive | MEKK3-MEK5 inh inactive
Cc1ccc(NC(=O)CCNS(=O)(=O)c2ccccc2)c(C(=O)c2ccccc2)c1	MEKK3 PB1 HTS 138.0 | MEKK2wt confirm inactive | MEKK2mut-MEK5 inactive | MEKK3-MEK5 inh inactive
CCC1(c2ccccc2)NC(=S)N(c2cccc(C)c2C)N1 (stereo unspecified)	MEKK3 PB1 HTS 129 | MEKK2wt confirm inactive | MEKK2mut-MEK5 inactive | MEKK3-MEK5 inh inactive
Cc1ccc(/C=C/C(=O)NCCCn2ccnc2)cc1	MEKK2wt PB1 HTS 5.0[inhibitor], MEKK3 PB1 HTS 3.0[inhibitor] | MEKK2wt confirm inactive | MEKK2mut-MEK5 inactive | MEKK3-MEK5 inh inactive
Cc1ccc(N(C(=O)CNC(=O)c2ccco2)C(C(=O)NCC2CCCO2)c2ccccc2)cc1 (stereo unspecified)	none
CCOc1ccccc1CN1CCNC(=O)C1CC(=O)NCCC1=CCCCC1 (stereo unspecified)	MEKK2 mut-MEK5 24 | MEKK2wt confirm inactive | MEKK2mut-MEK5 inactive | MEKK3-MEK5 inh inactive
O=C(Cn1cc(S(=O)(=O)N2CCN(c3ccccc3F)CC2)c2ccccc2c1=O)NCCCN1CCCCCC1	MEKK2wt PB1 HTS 7.0[inhibitor], MEKK3 PB1 HTS 3.0[inhibitor] | MEKK2wt confirm inactive | MEKK2mut-MEK5 inactive | MEKK3-MEK5 inh inactive
COc1ccc(-c2csc(NC(=O)c3cccc(S(=O)(=O)N4CCN(C)CC4)c3)n2)cc1	MEKK3 PB1 HTS 72[inhibitor] | MEKK2wt confirm inactive | MEKK2mut-MEK5 inactive | MEKK3-MEK5 inh inactive
CCS(=O)(=O)N1CCC(C(=O)NCCC2=CCCCC2)CC1	MEKK3 PB1 HTS 73.0[inhibitor] | MEKK2wt confirm inactive | MEKK2mut-MEK5 inactive | MEKK3-MEK5 inh inactive
N#Cc1c(-c2cccnc2)cc(-c2ccccc2)nc1N	MEKK3 PB1 HTS 129 | MEKK2wt confirm inactive | MEKK2mut-MEK5 inactive | MEKK3-MEK5 inh inactive
O=C(c1cc[n+]([O-])cc1)N1CCCC(N2CCN(c3cccc(C(F)(F)F)c3)CC2)C1 (stereo unspecified)	none
COc1ccc(NC(=S)N2CCC(N(C)CC3CCCO3)CC2)cc1Cl (stereo unspecified)	none
O=C(NCC1OCCc2ccccc21)c1ccc(NC(=O)c2ccc(Cl)cc2)cc1 (stereo unspecified)	MEKK3 PB1 HTS 134 | MEKK2wt confirm inactive | MEKK2mut-MEK5 inactive | MEKK3-MEK5 inh inactive
COc1ccc(CC(NC(C)=O)C(=O)NC2CCN(c3ncccc3[N+](=O)[O-])CC2)cc1 (stereo unspecified)	none
CCC(NC(=O)NCc1ccc2c(c1)OCO2)(C(F)(F)F)C(F)(F)F	none
O=C(C1CC(=O)N(c2ccccc2)C1)N1CCN(c2ccccc2)CC1 (stereo unspecified)	none
N#Cc1ccccc1CSCCNC(=O)Cc1c(F)cccc1Cl	none
COc1cc2[nH]c(=O)n(CCC(=O)N3CC=C(c4ccccc4)CC3)c(=O)c2cc1OC	none
